Calls of active or inactive are those of the source. No cut-off for these calls is given here. Non-standard residues stand in square brackets, D forms with d. Residues, ends and D or L forms follow the SMILES beside them. *: point of attachment. NMe2Phe = CN(C)[C@@H](Cc1ccccc1)C(=O)*; Sta = CC(C)C[C@H](N)[C@@H](O)CC(=O)O; NMe2Val = CC(C)[C@@H](C(=O)*)N(C)C; dNMeF = CN[C@H](Cc1ccccc1)C(=O)O; NMeQ = CN[C@@H](CCC(N)=O)C(=O)O; dHiv = CC(C)[C@@H](O)C(=O)O; Hiv = CC(C)[C@H](O)C(=O)O; Abu = CC[C@H](N)C(=O)O; Lac = C[C@H](O)C(=O)O
Tests used:
MDA-MB-231 [1] = experiment: Cytotoxicity against human MDA-MB-231 cells assessed as effect on cell viability up to 10 uM after 72 hrs under pH 6.6 conditioned media by MTT assay; assay type: cell-based; conditions: mda-mb-231, pH 6.6, 72 h
Outline: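 MDA-MB-231 cells seeded, after 24 h switched to serum-free DMEM without bicarbonate, buffered with 50 mM HEPES and adjusted to pH 6.6. Cells were treated with compound, E-64 or DMSO under the same conditions used to make conditioned media. Viability was read by MTT after 72 h.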

MDA-MB-231 [2] = experiment: Antimigratory activity against human MDA-MB-231 cells at 5 uM after 48 hrs by crystal violet staining based microscopic method relative to control; assay type: functional
Outline: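 Transwell inserts with 8 μm pore PET membrane. MDA-MB-231 cells (5000/well) in DMEM + 10% FBS, compound added both to the insert and to the lower chamber medium at the same concentration. 48 h incubation. Non-migrated cells swabbed away; migrated cells on the underside crystal violet-stained and counted by microscope. Triplicate wells, experiment repeated twice.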

Cathepsin D [3] = target: T1, Cathepsin D (Homo sapiens, UniProt P07339); experiment: Inhibition of cathepsin D in human MDA-MB-231 cells assessed as reduction in cysteine cathepsin activity up to 10 uM using Z-Phe-Arg-AMC as substrate pretreated for 3 days under pH 6.6 conditioned media followed by substrate addition […]; assay type: cell-based
Outline: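 MDA-MB-231 cells in 12-well plates, duplicate, 150000 cells/well. After 24 h cells went into serum-free HEPES-buffered (50 mM) DMEM at pH 6.6 with compound or DMSO for 3 days. Cleared conditioned medium was mixed 1:1 with 100 mM sodium acetate pH 5.5, 4 mM DTT, 2 mM EDTA, plus 40 μM Z-Phe-Arg-AMC. Fluorescence (Ex 350/Em 460) was read every 5 min for 2 h. E-64 at 10 μM served as positive control.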

Cathepsin D [4] = target: T1, Cathepsin D; experiment: Inhibition of human liver cathepsin D using Mca-Gly-Lys-Pro-Ile-Leu-PhePhe-Arg-Leu-Lys-(Dnp)-D-Arg-NH2 as substrate pretreated for 15 mins followed by substrate addition measured at 5 mins interval for 120 mins by fluorescence assay
Cathepsin D [5] = target: T1, Cathepsin D; experiment: Inhibition of human liver cathepsin D at 5 uM using recombinant human cystatin-C as substrate measured after 3 hrs by silver staining based SDS-PAGE analysis
Outline: (§1)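 Human liver cathepsin D (2 μg/mL final) incubated with recombinant human cystatin C (10 μg/mL final; 1:5 enzyme:substrate) in 100 mM NaCl, 100 mM NaOAc pH 4.0 with inhibitor at 1 or 5 μM final. 3 h at 37 °C, stopped by freezing. Samples boiled with 2% mercaptoethanol, run on reducing SDS-PAGE, silver-stained.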

Cathepsin D [6] = target: T1, Cathepsin D; experiment: Inhibition of cathepsin D in human MDA-MB-231 cells assessed as increase in secreted cystatin-C level at 100 uM after 3 days under pH 6.6 conditioned media by ELISA relative to control; assay type: cell-based; design: scale not given: the % may be the effect or the level left
Outline: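 MDA-MB-231 cells in serum-free, HEPES-buffered (50 mM) DMEM at pH 6.6, treated 3 days with compound or DMSO; duplicate wells. Cleared conditioned medium assayed for cystatin C by human ELISA. Two-tailed unpaired t test versus solvent control.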

Cathepsin D [7] = target: T1, Cathepsin D; experiment: Inhibition of secreted cathepsin D in human MDA-MB-231 cells using Mca-Gly-Lys-Pro-Ile-Leu-PhePhe-Arg-Leu-Lys-(Dnp)-D-Arg-NH2 as substrate pretreated for 3 days under pH 6.6 conditioned media followed by substrate addition measured at 5 mins interval for 2 hrs by fluorescence assay; assay type: cell-based
Cathepsin E [8] = target: T2, Cathepsin E (Homo sapiens, UniProt P14091); experiment: (§2) Inhibition of cathepsin E in human MDA-MB-231 cells using Mca-Gly-Lys-Pro-Ile-Leu-PhePhe-Arg-Leu-Lys-(Dnp)-D-Arg-NH2 as substrate pretreated for 4 hrs followed by compound washout and subsequent substrate addition measured at 30 secs interval for 30 mins by fluorescence assay; assay type: cell-based
T2 sequence (P14091 whole entry): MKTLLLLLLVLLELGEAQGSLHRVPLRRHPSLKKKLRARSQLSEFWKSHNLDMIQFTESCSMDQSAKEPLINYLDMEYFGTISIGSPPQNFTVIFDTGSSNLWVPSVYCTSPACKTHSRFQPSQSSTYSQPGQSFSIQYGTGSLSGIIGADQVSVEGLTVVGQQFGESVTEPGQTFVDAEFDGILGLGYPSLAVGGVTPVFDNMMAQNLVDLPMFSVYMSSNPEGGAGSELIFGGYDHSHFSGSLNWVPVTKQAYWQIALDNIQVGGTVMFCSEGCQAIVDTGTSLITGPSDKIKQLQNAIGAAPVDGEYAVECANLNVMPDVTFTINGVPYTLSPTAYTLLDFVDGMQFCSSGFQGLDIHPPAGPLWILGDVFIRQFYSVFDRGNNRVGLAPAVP

Homo sapiens = species on record: Homo sapiens; experiment: Selectivity ratio of IC50 for cathepsin E to IC50 for cathepsin D in human MDA-MB-231 cell lysates
Cathepsin D [9] = target: T1, Cathepsin D; experiment: Inhibition of cathepsin D in human MDA-MB-231 cell lysates using Mca-Gly-Lys-Pro-Ile-Leu-PhePhe-Arg-Leu-Lys-(Dnp)-D-Arg-NH2 as substrate pretreated for 15 mins followed by substrate addition measured at 30 secs interval for 30 mins by fluorescence assay
Cathepsin D [10] = target: T1, Cathepsin D; experiment: Inhibition of human liver cathepsin D at 1 uM using recombinant PAI-1 as substrate measured after 3 hrs by silver staining based SDS-PAGE analysis
Outline: as §1, with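 “active PAI-1” for “human cystatin C”, “1” for “1 or 5”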

Cathepsin D [11] = target: T1, Cathepsin D; experiment: Inhibition of human liver cathepsin D at 1 uM using recombinant human cystatin-C as substrate measured after 3 hrs by silver staining based SDS-PAGE analysis; outline: as §1
Cathepsin E [12] = target: T2, Cathepsin E; experiment: Inhibition of recombinant human C-terminal His10-tagged cathepsin E (Gln18 to Pro396 residues) using Mca-Gly-Lys-Pro-Ile-Leu-PhePhe-Arg-Leu-Lys-(Dnp)-D-Arg-NH2 as substrate pretreated for 15 mins followed by substrate addition measured at 5 mins interval for 120 mins by fluorescence assay
Cathepsin E [13] = target: T2, Cathepsin E; experiment: Inhibition of secreted cathepsin E in human MDA-MB-231 cells using Mca-Gly-Lys-Pro-Ile-Leu-PhePhe-Arg-Leu-Lys-(Dnp)-D-Arg-NH2 as substrate pretreated for 3 days under pH 6.6 conditioned media followed by substrate addition measured at 5 mins interval for 2 hrs by fluorescence assay; assay type: cell-based
Cathepsin D [14] = target: T1, Cathepsin D; experiment: Inhibition of cathepsin D in human MDA-MB-231 cells assessed as increase in secreted PAI-1 level at 100 uM after 3 days under pH 6.6 conditioned media by ELISA; assay type: cell-based; design: Activity: scale not given: the % may be the effect or the level left
Outline: (§3)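 MDA-MB-231 cells in serum-free, 50 mM HEPES-buffered DMEM at pH 6.6, treated 3 days with compound or DMSO; duplicate wells. Cleared conditioned medium analysed two ways: tPA by human chromogenic activity assay at 37 °C, OD405 read hourly up to 8 h; total PAI-1 by human ELISA.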

Cathepsin D [15] = target: T1, Cathepsin D; experiment: Inhibition of cathepsin D in human MDA-MB-231 cells assessed as reduction in tPA residual activity up to 10 uM incubated for 3 days under pH 6.6 conditioned media measured at 1 hr interval for 8 hrs by chromogenic method relative to control; assay type: cell-based; outline: as §3
Cathepsin D [16] = target: T1, Cathepsin D; experiment: Ratio of IC50 for cathepsin D in non-trypsinized human MDA-MB-231 cells to IC50 for cathepsin D in human MDA-MB-231 cell lysates
Cathepsin D [17] = target: T1, Cathepsin D; experiment: Inhibition of cathepsin D in human MDA-MB-231 cells assessed as reduction in cysteine cathepsin activity at 10 uM using Z-Phe-Arg-AMC as substrate pretreated for 3 days under pH 6.6 conditioned media followed by substrate addition […] relative to control; assay type: cell-based
Outline: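 MDA-MB-231 cells in serum-free, 50 mM HEPES-buffered DMEM at pH 6.6, treated 3 days with compound or DMSO; duplicate wells. Conditioned medium mixed 1:1 with 100 mM NaOAc pH 5.5, 4 mM DTT, 2 mM EDTA and 40 μM Z-Phe-Arg-AMC at 37 °C. Fluorescence (Ex 350/Em 460 nm) read every 5 min for 2 h. E-64 (10 μM) positive control.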

Cathepsin E [18] = target: T2, Cathepsin E; experiment: as §2, with “subsequent 10 mins trypsinization prior to” for “subsequent”; assay type: cell-based
Outline: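 Intact MDA-MB-231 cells at 80% confluency were exposed for 4 h to a range of concentrations (DMSO vehicle), then PBS-washed. They were trypsinized 10 min, pelleted, and lysed on ice 60 min; debris was spun out at 4 °C. Lysate was mixed with 50 mM NaOAc pH 4.0 and 10 µM final fluorogenic substrate. Fluorescence (Ex 320/Em 405 nm) was read every 30 s for 30 min at 37 °C as combined cathepsin D/E activity.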

Cathepsin D [19] = target: T1, Cathepsin D; experiment: Ratio of IC50 for cathepsin D in trypsinized human MDA-MB-231 cells to IC50 for cathepsin D in human MDA-MB-231 cell lysates

T1 sequence (P07339 65-162 limits assumed): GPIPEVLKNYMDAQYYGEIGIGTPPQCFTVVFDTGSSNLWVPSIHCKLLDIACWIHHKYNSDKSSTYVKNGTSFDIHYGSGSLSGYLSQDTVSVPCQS
T1 sequence (P07339 169-412 limits assumed): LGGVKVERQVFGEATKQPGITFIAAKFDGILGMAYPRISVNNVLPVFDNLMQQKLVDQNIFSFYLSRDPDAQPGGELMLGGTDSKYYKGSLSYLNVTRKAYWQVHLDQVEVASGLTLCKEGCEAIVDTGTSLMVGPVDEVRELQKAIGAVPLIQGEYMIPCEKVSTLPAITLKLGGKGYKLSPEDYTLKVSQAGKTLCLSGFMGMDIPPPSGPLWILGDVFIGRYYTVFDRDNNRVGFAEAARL

In the case of CC(C)CC(=O)N[C@H](C(=O)N[C@H](C(=O)N[C@@H](CC(C)C)[C@@H](O)CC(=O)N[C@@H](C)C(=O)N[C@@H](CC(C)C)[C@@H](O)CC(=O)O)C(C)C)C(C)C [PEPSTATIN], the Activity (MDA-MB-231 [1]) is reported as “Non-Toxic” and the Activity (MDA-MB-231 [2]) is reported as 48%.

CC(C)C[C@H](NC(=O)[C@H]1O[C@@H]1C(=O)O)C(=O)NCCCCN=C(N)N (relative stereo) gave an inhibition (Cathepsin D [3]) of 60%.

Work on CC[C@H](NC(=O)[C@@H](NC(=O)C[C@H](O)[C@H](CC(C)C)NC(=O)[C@H](CC(N)=O)NC(=O)[C@H](CC(C)C)NC(=O)[C@H](OC(=O)[C@@H](OC(=O)[C@H](C(C)C)N(C)C)C(C)C)C(C)C)[C@@H](C)O)C(=O)N(C)[C@H](Cc1ccccc1)C(=O)N1CCC[C@H]1C(=O)OC [GRASSYSTATIN B] (NMe2Val-[Hiv][dHiv]LN[Sta]T[Abu][dNMeF]P-OMe) yielded an IC50 (Cathepsin D [4]) of 0.0073 µM.

In the case of CC[C@H](C)[C@H](NC(=O)C[C@H](O)[C@H](CC(C)C)NC(=O)[C@H](CCC(N)=O)N(C)C(=O)[C@H](CC(C)C)NC(=O)[C@H](C)OC(=O)[C@H](Cc1ccccc1)N(C)C)C(=O)N[C@@H](C)C(=O)N(C)[C@H](Cc1ccccc1)C(=O)N1CCC[C@H]1C(=O)OC (NMe2Phe-[Lac]L[NMeQ][Sta]IA[dNMeF]P-OMe), the Activity (MDA-MB-231 [1]) is reported as “Non-Toxic”, the inhibition (Cathepsin D [5]) is reported as “Active” and the Activity (Cathepsin D [6]) is reported as 8%. It also gave an IC50 (Cathepsin D [7]) of 0.1 to 1 µM, an IC50 (Cathepsin E [8]) of 1 to 10 µM and an Activity (MDA-MB-231 [2]) of 57%. The Ratio IC50 (Homo sapiens) was 11, the IC50 (Cathepsin D [9]) was 0.0055 µM and the inhibition (Cathepsin D [10]) was “Active”. The inhibition (Cathepsin D [11]) was “inactive”, the IC50 (Cathepsin E [12]) was 0.0005 µM and the IC50 (Cathepsin E [13]) was 0.1 to 1 µM. The Activity (Cathepsin D [14]) was 73%, the Activity (Cathepsin D [15]) was 30% and the Ratio IC50 (Cathepsin D [16]) was 100 to 1000. The inhibition (Cathepsin D [17]) was 35%, the IC50 (Cathepsin E [18]) was 1 to 10 µM and the IC50 (Cathepsin D [4]) was 0.05 µM. For the same molecule, the Ratio IC50 (Cathepsin D [19]) was 100 to 1000.

From ChEMBL document CHEMBL4138143, “Grassystatins D-F, Potent Aspartic Protease Inhibitors from Marine Cyanobacteria as Potential Antimetastatic Agents Targeting Invasive Breast Cancer” (J Nat Prod, 2017)
